Positions count from the first letter of the chain named.
What was measured:
Details in all cases: stereoisomer not certain
OR4D2 = test system: OR4D2
Procedure, shortened: (§1)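 Whether a receptor–molecule pair is responsive (active) rests on the original authors' judgment that its measured signal was statistically different from baseline. Pairs without that judgment are non-responsive (inactive). Sources used varied assay methods, commonly transient luciferase assays in mammalian cell lines.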

OR4D5 (Homo sapiens) = OR4D5 (Homo sapiens) (UniProt Q8NGN0)
Sequence of OR4D5 (Homo sapiens) (Q8NGN0 whole entry): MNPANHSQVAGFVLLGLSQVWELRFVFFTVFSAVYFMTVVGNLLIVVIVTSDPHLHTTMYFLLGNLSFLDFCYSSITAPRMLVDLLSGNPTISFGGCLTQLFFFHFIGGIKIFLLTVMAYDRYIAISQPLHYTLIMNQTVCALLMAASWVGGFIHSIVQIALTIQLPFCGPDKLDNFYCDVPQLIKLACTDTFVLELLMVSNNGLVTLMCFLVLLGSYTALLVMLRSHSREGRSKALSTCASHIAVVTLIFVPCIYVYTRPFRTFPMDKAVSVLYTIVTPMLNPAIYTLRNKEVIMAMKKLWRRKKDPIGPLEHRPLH
Procedure, shortened: as §1

OR4D6 (Homo sapiens) = OR4D6 (Homo sapiens) (UniProt Q8NGJ1)
Sequence of OR4D6 (Homo sapiens) (Q8NGJ1 whole entry): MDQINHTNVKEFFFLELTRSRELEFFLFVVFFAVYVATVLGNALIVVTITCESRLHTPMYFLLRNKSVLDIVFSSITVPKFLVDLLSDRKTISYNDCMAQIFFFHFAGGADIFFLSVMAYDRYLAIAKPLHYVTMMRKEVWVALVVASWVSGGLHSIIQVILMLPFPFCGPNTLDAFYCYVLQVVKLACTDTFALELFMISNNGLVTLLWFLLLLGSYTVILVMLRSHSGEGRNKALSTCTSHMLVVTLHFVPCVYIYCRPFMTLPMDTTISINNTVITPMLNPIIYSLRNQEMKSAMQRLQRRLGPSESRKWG
Procedure, shortened: as §1

OR4D6 = test system: OR4D6
Sequence of OR4D6 (as listed by the source): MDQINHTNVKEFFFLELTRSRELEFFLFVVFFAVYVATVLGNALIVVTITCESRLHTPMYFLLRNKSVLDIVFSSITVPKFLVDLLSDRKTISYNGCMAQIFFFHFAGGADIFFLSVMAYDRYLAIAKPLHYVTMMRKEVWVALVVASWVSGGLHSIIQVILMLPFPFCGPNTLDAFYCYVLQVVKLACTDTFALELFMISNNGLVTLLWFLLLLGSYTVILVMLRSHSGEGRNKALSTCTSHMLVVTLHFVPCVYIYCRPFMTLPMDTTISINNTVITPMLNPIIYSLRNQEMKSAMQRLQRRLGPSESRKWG
Procedure, shortened: as §1

OR4D9 (Homo sapiens) = OR4D9 (Homo sapiens) (UniProt Q8NGE8)
Sequence of OR4D9 (Homo sapiens) (Q8NGE8 whole entry): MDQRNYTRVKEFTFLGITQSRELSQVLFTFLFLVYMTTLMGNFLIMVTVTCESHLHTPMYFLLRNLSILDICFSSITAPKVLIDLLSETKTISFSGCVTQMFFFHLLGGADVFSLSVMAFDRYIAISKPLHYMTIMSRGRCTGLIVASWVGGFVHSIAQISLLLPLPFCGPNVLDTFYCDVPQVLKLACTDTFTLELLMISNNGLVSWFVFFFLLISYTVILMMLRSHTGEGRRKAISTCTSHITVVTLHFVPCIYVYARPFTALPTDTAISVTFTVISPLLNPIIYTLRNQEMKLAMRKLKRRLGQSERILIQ
Procedure, shortened: as §1

OR4E2 (Homo sapiens) = target: T1, OR4E2 (Homo sapiens) (UniProt Q8NGC2)
T1 sequence (whole entry): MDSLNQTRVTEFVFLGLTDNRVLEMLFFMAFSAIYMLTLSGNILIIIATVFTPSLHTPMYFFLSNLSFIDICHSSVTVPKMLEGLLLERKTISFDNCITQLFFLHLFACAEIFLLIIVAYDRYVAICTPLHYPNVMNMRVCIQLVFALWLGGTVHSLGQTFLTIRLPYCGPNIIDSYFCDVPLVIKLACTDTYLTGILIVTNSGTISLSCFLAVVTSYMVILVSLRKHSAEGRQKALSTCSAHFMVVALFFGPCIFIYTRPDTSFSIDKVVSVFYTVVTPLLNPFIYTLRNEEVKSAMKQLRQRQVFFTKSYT
Procedure, shortened: as §1

OR4E2 A119T = test system: T2, OR4E2 A119T
T2 sequence (whole entry): T1 sequence (whole entry) with V118M, A119T, Q234R
Procedure, shortened: as §1

OR4E2 = test system: T3, OR4E2
T3 sequence (whole entry): T1 sequence (whole entry) with V118M, Q234R
Procedure, shortened: as §1

OR4F15 (Homo sapiens) = target: T4, OR4F15 (Homo sapiens) (UniProt Q8NGB8)
T4 sequence (whole entry): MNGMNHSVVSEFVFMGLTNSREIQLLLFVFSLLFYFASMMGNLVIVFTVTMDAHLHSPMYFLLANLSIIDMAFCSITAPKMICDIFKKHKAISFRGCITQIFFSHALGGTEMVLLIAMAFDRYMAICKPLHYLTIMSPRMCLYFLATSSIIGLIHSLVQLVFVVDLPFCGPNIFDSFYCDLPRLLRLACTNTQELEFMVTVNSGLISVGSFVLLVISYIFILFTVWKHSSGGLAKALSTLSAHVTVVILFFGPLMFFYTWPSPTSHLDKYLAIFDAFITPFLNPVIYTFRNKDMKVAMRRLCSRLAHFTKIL
Procedure, shortened: as §1

OR4F17 (Homo sapiens) = target: T5, OR4F17 (Homo sapiens) (UniProt Q8NGA8)
T5 sequence (whole entry): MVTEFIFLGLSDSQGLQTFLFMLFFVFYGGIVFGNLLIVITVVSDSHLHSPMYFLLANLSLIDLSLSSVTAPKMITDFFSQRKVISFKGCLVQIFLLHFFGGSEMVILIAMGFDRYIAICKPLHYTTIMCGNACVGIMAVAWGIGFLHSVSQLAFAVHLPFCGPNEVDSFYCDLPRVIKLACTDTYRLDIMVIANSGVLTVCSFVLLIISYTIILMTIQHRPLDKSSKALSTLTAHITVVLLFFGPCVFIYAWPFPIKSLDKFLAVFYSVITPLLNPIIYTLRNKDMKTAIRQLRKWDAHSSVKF
Procedure, shortened: as §1

OR4F21 (Homo sapiens) = target: T6, OR4F21 (Homo sapiens) (UniProt O95013)
T6 sequence (whole entry): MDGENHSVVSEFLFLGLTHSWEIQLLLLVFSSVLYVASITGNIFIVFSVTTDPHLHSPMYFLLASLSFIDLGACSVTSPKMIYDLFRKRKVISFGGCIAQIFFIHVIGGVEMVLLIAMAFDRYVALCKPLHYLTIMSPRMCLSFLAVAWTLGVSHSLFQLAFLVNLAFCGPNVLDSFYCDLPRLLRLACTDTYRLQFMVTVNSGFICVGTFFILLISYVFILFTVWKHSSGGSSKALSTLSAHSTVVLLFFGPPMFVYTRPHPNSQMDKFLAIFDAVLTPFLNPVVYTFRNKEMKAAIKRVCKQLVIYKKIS
Procedure, shortened: as §1

OR4F3 (Homo sapiens) = target: T7, OR4F3 (Homo sapiens) (UniProt Q6IEY1)
T7 sequence (whole entry): T6 sequence (whole entry) with F44L, I107V, K310R
Procedure, shortened: as §1

OR4F4 (Homo sapiens) = target: T8, OR4F4 (Homo sapiens) (UniProt Q96R69)
T8 sequence (whole entry): T5 sequence (whole entry) with G15E, R221C, Q293R
Procedure, shortened: as §1

OR4F5 (Homo sapiens) = target: T9, OR4F5 (Homo sapiens) (UniProt Q8NH21)
T9 sequence (whole entry): T5 sequence (whole entry) with G15E, A141T, P160L
Procedure, shortened: as §1

OR4F5 T141A Q293R = test system: T10, OR4F5 T141A Q293R
T10 sequence (whole entry): T5 sequence (whole entry) with G15E, P160L, Q293R
Procedure, shortened: as §1

OR4F6 (Homo sapiens) = target: T11, OR4F6 (Homo sapiens) (UniProt Q8NGB9)
T11 sequence (whole entry): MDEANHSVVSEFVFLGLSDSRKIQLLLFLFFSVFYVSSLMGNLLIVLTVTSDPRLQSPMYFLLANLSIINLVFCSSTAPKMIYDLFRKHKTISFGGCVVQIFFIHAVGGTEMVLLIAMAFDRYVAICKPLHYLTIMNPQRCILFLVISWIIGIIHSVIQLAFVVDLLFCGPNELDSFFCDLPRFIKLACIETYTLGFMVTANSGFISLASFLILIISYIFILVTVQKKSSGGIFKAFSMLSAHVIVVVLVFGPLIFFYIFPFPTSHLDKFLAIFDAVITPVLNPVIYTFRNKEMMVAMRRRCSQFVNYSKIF
Procedure, shortened: as §1

OR4K1 (Homo sapiens) = target: T12, OR4K1 (Homo sapiens) (UniProt Q8NGD4)
T12 sequence (whole entry): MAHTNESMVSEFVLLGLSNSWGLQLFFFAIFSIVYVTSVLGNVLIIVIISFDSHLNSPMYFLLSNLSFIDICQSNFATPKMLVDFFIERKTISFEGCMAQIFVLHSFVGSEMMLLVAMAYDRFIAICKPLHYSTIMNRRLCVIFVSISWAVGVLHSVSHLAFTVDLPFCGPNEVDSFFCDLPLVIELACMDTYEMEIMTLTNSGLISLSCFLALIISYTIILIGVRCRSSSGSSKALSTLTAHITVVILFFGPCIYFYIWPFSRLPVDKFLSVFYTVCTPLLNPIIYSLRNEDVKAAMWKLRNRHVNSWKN
Procedure, shortened: as §1

OR4F3 R310K = test system: OR4F3 R310K
Sequence of OR4F3 R310K (as listed by the source, stated change not applied): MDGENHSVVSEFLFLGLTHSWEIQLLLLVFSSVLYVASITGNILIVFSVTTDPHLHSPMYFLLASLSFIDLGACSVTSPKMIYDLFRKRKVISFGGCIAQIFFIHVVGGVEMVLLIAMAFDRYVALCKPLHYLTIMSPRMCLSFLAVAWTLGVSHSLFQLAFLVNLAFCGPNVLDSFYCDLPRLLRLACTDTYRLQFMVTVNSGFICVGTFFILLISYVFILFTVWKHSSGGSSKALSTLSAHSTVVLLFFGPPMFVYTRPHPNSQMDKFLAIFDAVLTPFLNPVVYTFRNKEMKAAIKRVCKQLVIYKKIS
Procedure, shortened: as §1

OR4F3 V107I = test system: OR4F3 V107I
Sequence of OR4F3 V107I (as listed by the source, stated change not applied): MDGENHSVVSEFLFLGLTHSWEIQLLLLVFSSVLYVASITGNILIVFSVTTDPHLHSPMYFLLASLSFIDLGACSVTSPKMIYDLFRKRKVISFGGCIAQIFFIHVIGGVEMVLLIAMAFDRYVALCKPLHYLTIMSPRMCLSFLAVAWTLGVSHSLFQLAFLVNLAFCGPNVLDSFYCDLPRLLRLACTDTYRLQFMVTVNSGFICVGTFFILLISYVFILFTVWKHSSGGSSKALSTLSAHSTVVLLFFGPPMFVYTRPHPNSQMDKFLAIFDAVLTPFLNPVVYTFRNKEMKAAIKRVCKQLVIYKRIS
Procedure, shortened: as §1

OR4E1 (Homo sapiens) = OR4E1 (Homo sapiens) (UniProt P0C645)
Sequence of OR4E1 (Homo sapiens) (P0C645 whole entry): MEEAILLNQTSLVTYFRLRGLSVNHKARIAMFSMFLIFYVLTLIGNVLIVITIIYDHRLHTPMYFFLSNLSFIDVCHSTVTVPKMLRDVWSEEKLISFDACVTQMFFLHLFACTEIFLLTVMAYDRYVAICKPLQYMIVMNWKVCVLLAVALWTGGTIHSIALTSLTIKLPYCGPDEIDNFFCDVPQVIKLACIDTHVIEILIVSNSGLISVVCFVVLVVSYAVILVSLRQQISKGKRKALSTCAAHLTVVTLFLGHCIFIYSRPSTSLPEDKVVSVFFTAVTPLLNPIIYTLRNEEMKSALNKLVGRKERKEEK
Procedure, shortened: as §1

Measured: odorant receptor agonist call;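 note: active if original authors judged signal statistically different from baseline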

Sequence of OR4D2 (as listed by the source): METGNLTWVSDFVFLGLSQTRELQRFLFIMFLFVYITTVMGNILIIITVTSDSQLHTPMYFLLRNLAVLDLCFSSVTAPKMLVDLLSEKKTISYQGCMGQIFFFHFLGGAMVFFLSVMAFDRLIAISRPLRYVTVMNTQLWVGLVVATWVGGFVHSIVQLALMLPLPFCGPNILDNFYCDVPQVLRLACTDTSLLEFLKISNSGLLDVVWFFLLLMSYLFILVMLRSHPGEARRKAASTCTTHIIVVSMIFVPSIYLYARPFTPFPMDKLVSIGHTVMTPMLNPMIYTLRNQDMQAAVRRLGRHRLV

CCC1OC(=O)C(O)=C1C (centres undefined)
not listed: OR4F3 R310K | OR4F3 V107I | OR4E1 (Homo sapiens)
inactive: all other assays above

CCCC(S)CCOC(C)=O (centres undefined)
not listed: OR4F3 R310K | OR4F3 V107I | OR4E1 (Homo sapiens)
inactive: all other assays above

CC(CO)CS (centres undefined)
not listed: OR4D2 | OR4D6 | OR4E2 A119T | OR4E2 | OR4F5 T141A Q293R | OR4F3 R310K | OR4F3 V107I | OR4E1 (Homo sapiens)
inactive: all other assays above

CCCCCCC=CCCC=O
not listed: OR4E2 A119T | OR4E1 (Homo sapiens)
inactive: all other assays above

CC(=O)c1c(C)c([N+](=O)[O-])c(C(C)(C)C)c([N+](=O)[O-])c1C
not listed: OR4D2 | OR4D6 | OR4E2 A119T | OR4E2 | OR4F5 T141A Q293R | OR4F3 R310K | OR4F3 V107I
inactive: all other assays above

CC1=C(O)C(=O)OC1C (centres undefined)
not listed: OR4F3 R310K | OR4F3 V107I | OR4E1 (Homo sapiens)
inactive: all other assays above

CC1=C(O)C(=O)C(C)O1 (centres undefined)
not listed: OR4F3 R310K | OR4F3 V107I | OR4E1 (Homo sapiens)
inactive: all other assays above

Cc1cnc(C)c(C)n1
not listed: OR4F3 R310K | OR4F3 V107I | OR4E1 (Homo sapiens)
inactive: all other assays above

CCCCCC(S)C(C)CO (centres undefined)
not listed: OR4D2 | OR4D6 | OR4E2 A119T | OR4E2 | OR4F5 T141A Q293R | OR4F3 R310K | OR4F3 V107I | OR4E1 (Homo sapiens)
inactive: all other assays above

CC1CCCCCCCCCCCCC(=O)C1 (centres undefined)
not listed: OR4D2 | OR4D6 | OR4E2 A119T | OR4E2 | OR4F5 T141A Q293R | OR4F3 R310K | OR4F3 V107I
inactive: all other assays above

CCCCC(S)C(C)CO (centres undefined)
not listed: OR4D2 | OR4D6 | OR4E2 A119T | OR4E2 | OR4F5 T141A Q293R | OR4F3 R310K | OR4F3 V107I | OR4E1 (Homo sapiens)
inactive: all other assays above

CCCCCC(=O)C(C)C(C)=O (centres undefined)
not listed: OR4D2 | OR4D6 | OR4E2 A119T | OR4E2 | OR4F5 T141A Q293R | OR4F3 R310K | OR4F3 V107I | OR4E1 (Homo sapiens)
inactive: all other assays above

CCC1OC(C)=C(O)C1=O (centres undefined)
not listed: OR4F3 R310K | OR4F3 V107I | OR4E1 (Homo sapiens)
inactive: all other assays above

CC1=NC(C)C(C)S1 (centres undefined)
not listed: OR4F3 R310K | OR4F3 V107I | OR4E1 (Homo sapiens)
inactive: all other assays above

CC(C)=CCCC(C)=CCO
inactive: OR4E2

CCC(S)C(C)CO (centres undefined)
not listed: OR4D2 | OR4D6 | OR4E2 A119T | OR4E2 | OR4F5 T141A Q293R | OR4F3 R310K | OR4F3 V107I | OR4E1 (Homo sapiens)
inactive: all other assays above
